Activity calls are given as the source filed them. The calls are words filed in the database; no cut-off is given here.
Assays:
[1] = Cytotoxicity against mouse NCTC-929 cells assessed as reduction of cell viability after 24 hrs by resazurin dye-based […]
In short: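 NCTC clone 929 fibroblasts in DMEM with 10% FBS and 2 mM L-glutamine, plated at 3 × 10^4 cells/well and grown overnight at 37 °C, 5% CO2. Compounds in fresh medium for 24 h, then 2 mM resazurin solution added for 3 h. Absorbance read at 570 and 595 nm; CC50 taken as 50% viability loss versus untreated cells, by probit analysis.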

[2] = Cytotoxicity against mouse J774 cells assessed as reduction of cell viability after 24 hrs by resazurin dye-based fluorometric analysis
In short: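 J774 macrophages in RPMI 1640 with 10% heat-inactivated FBS, seeded at 5 × 10^4 cells/well and attached 24 h at 37 °C, 5% CO2. Medium swapped for drug dilutions for 24 h. Then 2.5 mM resazurin stock added for 3 h, fluorescence read at 535 nm excitation / 590 nm emission. Triplicate; CC50 from probit analysis.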

[3] = test system: Leishmania braziliensis; assay: Leishmanicidal activity against extracellular promastigote stage of Leishmania braziliensis 2903 assessed as reduction of parasite load after 48 hrs by resazurin dye-based fluorometric analysis; assay type: functional, organism-based
In short: (§1)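 Log-phase promastigotes cultured in Schneider's medium with 20% heat-inactivated FBS at 26 °C, 2.5 × 10^5 per well. DMSO-dissolved compounds added as 2-fold serial dilutions, final DMSO ≤0.2% (v/v), 48 h at 26 °C. Growth read by 2.5 mM resazurin stock, fluorescence 535/590 nm. Triplicate; IC50 by probit analysis.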

[4] = test system: Leishmania infantum; assay: Leishmanicidal activity against extracellular promastigote stage of Leishmania infantum MCAN/ES/96/BCN150 assessed as reduction of parasite load after 48 hrs by resazurin dye-based fluorometric analysis; assay type: functional, organism-based; in short: as §1
[5] = test system: Trypanosoma cruzi; assay: Trypanocidal activity against extracellular epimastigote stage of Trypanosoma cruzi CL-B5 assessed as reduction of parasite load after 72 hrs by CPRG-based colorimetric analysis
[6] = test system: Leishmania guyanensis; assay: Leishmanicidal activity against extracellular promastigote stage of Leishmania guyanensis 141/93 assessed as reduction of parasite load after 48 hrs by resazurin dye-based fluorometric analysis; assay type: functional, organism-based; in short: as §1
[7] = test system: Leishmania amazonensis; assay: Leishmanicidal activity against extracellular promastigote stage of Leishmania amazonensis MHOM/Br/79/Maria assessed as reduction of parasite load after 48 hrs by resazurin dye-based fluorometric analysis; assay type: functional, organism-based; in short: as §1
[8] = Selectivity index, ratio of CC50 for mouse NCTC-929 cells to IC50 for extracellular epimastigote stage of Trypanosoma cruzi CL-B5; assay type: functional
[9] = test system: Trypanosoma cruzi; assay: Trypanocidal activity against bloodstream trypomastigote stage of Trypanosoma cruzi Y infected in BALB/c mouse assessed as reduction of survival rate at 10 mg/kg/day, ip qd administered for 5 days measured daily until day 30 post-infection; assay type: functional, organism-based
In short: (§2)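 Female BALB/c mice (20–24 g) infected ip with 10^4 Y-strain bloodstream trypomastigotes; only parasitemic animals used. Compounds dissolved in DMSO, freshly diluted in propylene glycol, given ip at 10 mg/kg/day for 5 days from 5 dpi, with an untreated group. Parasitemia counted by Pizzi–Brener in 5 μL tail blood at 5, 8, 10 dpi; mortality checked daily to 30 dpi.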

[10] = test system: Trypanosoma cruzi; assay: Trypanocidal activity against bloodstream trypomastigote stage of Trypanosoma cruzi Y infected in BALB/c mouse assessed as reduction of parasitemia at 10 mg/kg/day, ip qd administered for 3 days measured on day 8 post-infection by microscopic analysis relative to control; assay type: functional; parameters: scale not given: the % may be the effect or the level left; conditions: route intraperitoneal; in short: as §2
[11] = test system: Leishmania amazonensis; assay: Leishmanicidal activity against intracellular amastigote stage of Leishmania amazonensis MHOM/Br/79/Maria infected in mouse J774 cells assessed as reduction of parasite load after 48 hrs by resazurin dye-based fluorometric analysis; assay type: functional, organism-based
In short: (§3)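 J774 macrophages (5 × 10^4/well) infected with stationary promastigotes at 1:10, 24 h at 33 °C then 24 h at 37 °C, 5% CO2, and washed free of promastigotes. Then 2-fold serial dilutions in triplicate for 48 h at 37 °C. Cells lysed with RPMI with 0.048% HEPES and 0.006% SDS, transformed in Schneider's 3 days at 26 °C, resazurin 3 h, fluorescence 535/590 nm.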

[12] = test system: Trypanosoma cruzi; assay: Trypanocidal activity against bloodstream trypomastigote stage of Trypanosoma cruzi Y infected in BALB/c mouse assessed as reduction of parasitemia at 10 mg/kg/day, ip qd administered for 5 days measured on day 10 post-infection by microscopic analysis relative to control; assay type: functional; parameters: scale not given: the % may be the effect or the level left; conditions: route intraperitoneal; in short: as §2
[13] = test system: Leishmania infantum; assay: Leishmanicidal activity against intracellular amastigote stage of Leishmania infantum MCAN/ES/96/BCN150 infected in mouse J774 cells assessed as reduction of parasite load after 48 hrs by resazurin dye-based fluorometric analysis; assay type: functional, organism-based; in short: as §3
[14] = test system: Trypanosoma cruzi; assay: Trypanocidal activity against intracellular amastigote stage of Trypanosoma cruzi CL-B5 infected in mouse NCTC-929 cells assessed as reduction of parasite load after 7 days by CPRG-based colorimetric analysis; conditions: Trypanosoma cruzi, CL-B5, NCTC-929, 168 h; read-out: IC50
[15] = Leishmania braziliensis, 2903, 48 h, read-out: IC50
[16] = Leishmania infantum, MCAN/ES/96/BCN150, 48 h, read-out: IC50
[17] = Trypanosoma cruzi, CL-B5, 72 h, read-out: IC50
[18] = Leishmania guyanensis, 141/93, 48 h, read-out: IC50
[19] = Leishmania amazonensis, MHOM/Br/79/Maria, 48 h, read-out: IC50

Compound	CC50 at 24 h [1] [µM]	CC50 at 24 h [2] [µM]	IC50 [3, 15] [µM]	IC50 [4, 16] [µM]	IC50 [5, 17] [µM]	IC50 [6, 18] [µM]	IC50 [7, 19] [µM]	further results
O=C(Cn1ccnc1[N+](=O)[O-])NCc1ccccc1 [BENZNIDAZOLE]	> 194	≥ 300	–	–	–	–	–	–
O=[N+]([O-])c1ccc(S(=O)(=O)Nc2nccc3ccccc23)cc1	–	41.3	42.5	39.5	136	24.6	27	–
O=[N+]([O-])c1ccc(S(=O)(=O)Nc2ccc3[nH]ncc3c2)cc1	–	133	80.8	61.3	–	140	66.7	–
O=[N+]([O-])c1ccc(S(=O)(=O)Nc2ccc3cn[nH]c3c2)cc1	–	≥ 300	21.7	43.3	–	48.1	60.3	IC50 [5]: Not Active
O=S(=O)(Nc1ccc2c[nH]nc2c1)c1ccc(Cl)cc1	211	≥ 300	35.6	43.5	25.9	46.1	59.1	Ratio CC50/IC50 [8]: >9.9; Activity [9]: inactive; Activity [10]: -10%; IC50 ([11]; j774): Not Active; Activity [12]: 14%; IC50 ([13]; j774): Not Active; IC50 [14]: 12.3 µM
Cc1cc2cc(NS(=O)(=O)c3ccc(F)cc3)ccc2[nH]1	–	40.4	42.7	34.5	–	117	12.5	–
CCCCCCCCCCCCCCCCOP(=O)([O-])OCC[N+](C)(C)C [MILTEFOSINE]	–	136	7.6	17.6	–	44.6	34.1	IC50 ([11]; Leishmania amazonensis, MHOM/Br/79/Maria, J774, 48 h, read-out: IC50): 20.9 µM; IC50 ([13]; Leishmania infantum, MCAN/ES/96/BCN150, J774, 48 h, read-out: IC50): 23.7 µM
O=S(=O)(Nc1cccc2cnccc12)c1ccc(Cl)cc1	–	60.8	29.8	21	–	22.6	8.4	–
O=S(=O)(Nc1ccc2[nH]ncc2c1)c1cccc2ccccc12	–	30	39.7	37.3	–	52.8	37.7	–
O=S(=O)(c1cccc2ccccc12)N1CCc2ccccc2C1	> 310	≥ 300	–	–	114	–	–	IC50 [3]: Not Active; IC50 [4]: Not Active; IC50 [6]: Not Active; IC50 [7]: Not Active
O=S(=O)(Nc1ccc2cn[nH]c2c1)c1ccc(F)cc1	223	≥ 300	88.8	94.8	1.3	96.3	108	Ratio CC50/IC50 [8]: >196.9; Activity [9]: inactive; Activity [10]: -50%; IC50 ([11]; j774): Not Active; Activity [12]: 44%; IC50 ([13]; j774): Not Active; IC50 [14]: 28.5 µM
O=S(=O)(Nc1ccc2nccnc2c1)c1ccc(Cl)cc1	–	23.8	80.9	51.5	–	25.9	46.2	–
